In paper PMC7557949 (ACS Omega, 2020):
Values after ≈ are worked out from the molar mass of the structure shown.

Tests used:
[1] = system: hepatitis A virus HM 175 (HAV HM 175); experiment: Plaque assay, antiviral activity against HAV HM 175; type: cell-based; details: nontoxic dose of compound; average of three independent measurements
Outline: (§1)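 Plaque reduction. Nontoxic dilutions of test compound were mixed 1:1 with virus at 1 × 105, 1 × 106 or 1 × 107, for 0.5 h at 37 °C. 10-fold dilutions went onto BGM (CBV4), FRHK4 (HAV HM 175) or Hep-2 (adenovirus 7), with 1 h adsorption at 37 °C. Overlay was 2× DMEM plus 1% agarose. Cells were formalin-fixed and crystal violet-stained, and plaques counted. Triplicate. IC50 is the half-maximal plaque-reduction concentration.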

[2] = system: adenovirus type 7 (HAdV7); experiment: Plaque assay, antiviral activity against adenovirus type 7; type: cell-based; details: nontoxic dose of compound; average of three independent measurements
Outline: as §1

[3] = system: herpes simplex virus type 1 (HSV-1); experiment: Plaque assay, antiviral activity against HSV-1; type: cell-based; details: for mean % of reduction, herpes simplex virus: nontoxic dose of compound, average of three independent measurements
[4] = system: ED-43/SG-Feo (VYG) replicon of hepatitis C virus genotype 4a (HCVcc); experiment: Antiviral bioassay against ED-43/SG-Feo; type: cell-based; details: nontoxic dose of compound; average of three independent measurements
Outline: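 Huh 7.5 cells carrying the ED-43/SG-Feo (VYG) HCV genotype 4a subgenomic replicon were treated with the nontoxic dose of test compound. Replicon RNA copies were quantified by TaqMan qRT-PCR, and the result was expressed as percent reduction.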

coxsackievirus B4 (CBV4) = experiment: Plaque assay, antiviral activity against CBV4; type: cell-based; details: nontoxic dose of compound; average of three independent measurements
Outline: as §1

C. albicans (ATCC:10231) = experiment: Agar well diffusion, inhibition zone; type: cell-based, Candida albicans; details: 15 mg/mL, 100 μL per well; mm ± SD
Outline: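 Fungal plates were poured and agar dried 15 min. 6 mm wells were cut with a sterile borer and filled with 100 μL test compound solution at 15 mg/mL. Inhibition zone diameter (mm) was read after 48 h incubation. Triplicate, reported as mm ± SD.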

[5] = system: P. aeruginosa (ATCC:27853); experiment: Agar well diffusion, inhibition zone; type: cell-based, Pseudomonas aeruginosa; details: 15 mg/mL, 100 μL per well; mm ± SD
Outline: (§2)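 Agar well diffusion. Saline inoculum adjusted to McFarland 0.5 ([…]), i.e. OD 0.13 at 625 nm, and swabbed over dried agar. After 15 min drying, 6 mm wells received 100 μL of test compound at 15 mg/mL. Plates incubated at 37 °C; bacterial zones read in mm after 24 h incubation […]. Triplicate, reported as mm ± SD. Gentamicin and ampicillin served as reference drugs.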

E. coli (ATCC:3008) = experiment: Agar well diffusion, inhibition zone; type: cell-based, Escherichia coli; details: 15 mg/mL, 100 μL per well; mm ± SD
Outline: as §2

S. aureus (ATCC:6538) [6] = experiment: Agar well diffusion, inhibition zone; type: cell-based, Staphylococcus aureus; details: for diameter of the IZ, S. aureus (ATCC:6538): 15 mg/mL, 100 μL per well, mm ± SD; for zone of inhibition at 15000 µg/mL: Staphylococcus aureus, 24 h, read-out: diameter of the IZ, S. aureus (ATCC:6538)
Outline: as §2

K. pneumonia (ATCC:4415) [7] = experiment: Agar well diffusion, inhibition zone; type: cell-based, Klebsiella pneumonia; details: 15 mg/mL, 100 μL per well; mm ± SD
Outline: as §2

S. mutans (ATCC:25175) [8] = experiment: Agar well diffusion, inhibition zone; type: cell-based; details: for zone of inhibition at 15000 µg/mL: Streptococcus mutans, 24 h, read-out: diameter of the IZ, S. mutans (ATCC:25175)
Outline: as §2

S. mutans (ATCC:25175) [9] = experiment: MIC, twofold serial dilution in agar; type: cell-based; details: Streptococcus mutans, read-out: MIC, S. mutans (ATCC:25175)
S. aureus (ATCC:6538) [10] = experiment: MIC, twofold serial dilution in agar; type: cell-based; details: Staphylococcus aureus, read-out: MIC, S. aureus (ATCC:6538)
K. pneumonia (ATCC:4415) [11] = experiment: MIC, twofold serial dilution in agar; type: cell-based; details: Klebsiella pneumoniae, read-out: MIC, K. pneumonia (ATCC:4415)
[12] = target: T1, dihydrofolate reductase (DHFR) (Homo sapiens, UniProt P00374); experiment: DHFR inhibitor screening assay; type: biochemical; details: for IC50: IC50 on the DHFR, average of three measurements; for inhibition at 0.01 µg/mL: read-out: percent inhibition of DHFR at 0.01 (μg/mL); for inhibition at 0.1 µg/mL: read-out: percent inhibition of DHFR at 0.1 (μg/mL); for inhibition at 1 µg/mL: read-out: percent inhibition of DHFR at 1 (μg/mL); for inhibition at 10 µg/mL: read-out: percent inhibition of DHFR at 10 (μg/mL)
T1 sequence (P00374 1-187): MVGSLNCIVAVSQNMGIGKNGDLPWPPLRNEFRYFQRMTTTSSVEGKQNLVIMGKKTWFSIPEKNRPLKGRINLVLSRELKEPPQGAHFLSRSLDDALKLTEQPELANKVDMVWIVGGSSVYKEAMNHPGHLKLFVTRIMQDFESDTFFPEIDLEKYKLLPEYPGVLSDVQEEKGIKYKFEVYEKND

Hsp90α = Hsp90α (Homo sapiens, UniProt P07900); experiment: Hsp90α; type: biochemical
Sequence of Hsp90α (P07900 535-732 limits assumed): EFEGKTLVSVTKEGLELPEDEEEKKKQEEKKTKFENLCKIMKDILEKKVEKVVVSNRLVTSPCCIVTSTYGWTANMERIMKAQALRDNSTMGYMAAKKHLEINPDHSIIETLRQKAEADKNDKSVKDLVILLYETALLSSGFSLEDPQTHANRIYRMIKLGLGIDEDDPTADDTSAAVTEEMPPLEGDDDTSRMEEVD
Outline: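 AlphaScreen kit assay for Hsp90α C-terminal binding to PPID. Hsp90α was diluted to 1.5 ng/μL in assay buffer and premixed with test compound. The reaction was started with PPID diluted to 10 ng/μL and run 30 min at room temperature. Glutathione acceptor beads were added for 30 min, then streptavidin donor beads for 1 h, and Alpha counts read. Triplicate; percent inhibition calculated against control.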

[13] = Cytotoxicity test on Vero cell line; type: cell-based; details: African green monkey, uninfected Vero cells
Outline: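 Test compound was dissolved at 50 mg/mL in DMSO and decontaminated with 100× antimycotic–antibiotic mix. Cells were seeded at 2 × 10^5 cells/mL and grown 24 h at 37 °C, 5% CO2, to monolayers. Bi-fold dilutions in DMEM were applied for 72 h. Read by daily microscopy for morphology and by trypan blue (0.4%) viable counts. CC50 taken as the concentration giving 50% of untreated-cell OD492.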

Row | SMILES | mean % of reduction, HAV HM 175 [1] | mean % of reduction, adenovirus type 7 [2] | mean % of reduction, herpes simplex virus [3] | mean % of reduction, HCVcc genotype 4 [4] | mean % of reduction, CBV4 (coxsackievirus B4 (CBV4)) | diameter of the IZ, C. albicans (ATCC:10231) (C. albicans (ATCC:10231)) | zone of inhibition at 15000 µg/mL (S. aureus (ATCC:6538) [6]) | zone of inhibition at 15000 µg/mL (S. mutans (ATCC:25175) [8]) | further results
1 | CCSC(SCC)=C(C#N)c1nc2ccccc2s1 [3b, 2-(Benzo[d]thiazol-2-yl)-3,3-bis(ethylthio)acrylonitrile] | 40.0 ± 0.30% | 30.0 ± 0.30% | 26.7 ± 0.20% | 20.0 ± 0.25% | 20.0 ± 0.20% | – | – | – | –
2 | N#Cc1cc(C#N)c(=O)n(NS(=O)(=O)c2ccccc2)c1N [15a, N-(6-Amino-3,5-dicyano-2-oxopyridin-1(2H)-yl)benzenesulfonamide] | – | – | – | – | – | 19.6 ± 2.0 mm | – | – | –
3 | Cc1ccc(S(=O)(=O)Nn2c(N)c(C#N)cc(C#N)c2=O)cc1 [15b, N-(6-Amino-3,5-dicyano-2-oxopyridin-1(2H)-yl)-4-methylbenzenesulfonamide] | 20.0 ± 0.10% | 13.3 ± 0.50% | 30.0 ± 0.30% | 33.3 ± 0.10% | 40.0 ± 0.20% | no activity | – | – | diameter of the IZ, P. aeruginosa (ATCC:27853) [5]: no activity; diameter of the IZ, E. coli (ATCC:3008) (E. coli (ATCC:3008)): no activity; diameter of the IZ, S. aureus (ATCC:6538) (S. aureus (ATCC:6538) [6]): no activity; diameter of the IZ, K. pneumonia (ATCC:4415) (K. pneumonia (ATCC:4415) [7]): no activity; diameter of the IZ, S. mutans (ATCC:25175) (S. mutans (ATCC:25175) [8]; 15 mg/mL, 100 μL per well, mm ± SD): no activity
4 | CSc1c(-c2nc3ccccc3[nH]2)c(N)n(NS(=O)(=O)c2ccccc2)c(=O)c1C#N [13a, N-(6-Amino-5-(1H-benzo[d]imidazol-2-yl)-3-cyano-4-(methylthio)-2-oxopyridin-1(2H)-yl)benzenesulfonamide] | 13.3 ± 0.10% | 10.0 ± 0.10% | 20.0 ± 0.30% | 20.0 ± 0.15% | 20.0 ± 0.10% | 22.0 ± 0.5 mm | 30 ± 1 mm | – | –
5 | CC1(C)S[C@@H]2[C@H](NC(=O)[C@H](N)c3ccccc3)C(=O)N2[C@H]1C(=O)O [ampicillin, reference compound] | – | – | – | – | – | – | 32 ± 0.5 mm | 22 ± 0.5 mm | MIC (S. mutans (ATCC:25175) [9]): 62.5 µg/mL (≈ 179 µM); MIC (S. aureus (ATCC:6538) [10]): 62.5 µg/mL (≈ 179 µM)
6 | CSc1c(-c2nc3ccccc3s2)c(N)n(NS(=O)(=O)c2ccc(C)cc2)c(=O)c1C#N [8b, N-(6-Amino-5-(benzo[d]thiazol-2-yl)-3-cyano-4-(methylthio)-2-oxopyridin-1(2H)-yl)-4-methylbenzenesulfonamide] | 36.7 ± 0.30% | 20.0 ± 0.20% | 33.3 ± 0.25% | 26.7 ± 0.25% | 30.0 ± 0.15% | – | 19.3 ± 1 mm | 10.7 ± 0.5 mm | MIC (K. pneumonia (ATCC:4415) [11]): 125 µg/mL (≈ 258 µM); MIC (S. mutans (ATCC:25175) [9]): 250 µg/mL (≈ 517 µM); IC50 [12]: 2830 nM; inhibition at 0.01 µg/mL [12]: 19.9%; inhibition at 0.1 µg/mL [12]: 40.8%; inhibition at 1 µg/mL [12]: 50.4%; inhibition at 10 µg/mL [12]: 57.7%; MIC (S. aureus (ATCC:6538) [10]): 1000 µg/mL (≈ 2070 µM)
7 | Nc1n[nH]c2c(-c3nc4ccccc4s3)c(N)n(NS(=O)(=O)c3ccccc3)c(=O)c12 [9a, N-(3,6-Diamino-7-(benzo[d]thiazol-2-yl)-4-oxo-1H-pyrazolo[4,3-c]pyridin-5(4H)-yl)benzenesulfonamide] | 10.0 ± 0.10% | 10.0 ± 0.10% | 20.0 ± 0.15% | 13.3 ± 0.10% | 13.3 ± 0.10% | – | 34 ± 1 mm | 13.9 ± 0.5 mm | MIC (S. mutans (ATCC:25175) [9]): 1000 µg/mL (≈ 2210 µM); IC50 [12]: 1540 nM; inhibition at 0.01 µg/mL [12]: 22.6%; inhibition at 0.1 µg/mL [12]: 33.8%; inhibition at 1 µg/mL [12]: 53.6%; inhibition at 10 µg/mL [12]: 68.4%; MIC (S. aureus (ATCC:6538) [10]): 125 µg/mL (≈ 276 µM); diameter of the IZ, S. aureus (ATCC:6538) (S. aureus (ATCC:6538) [6]): 34.0 ± 1.0 mm
8 | CSc1c(-c2nc3ccccc3[nH]2)c(N)n(NS(=O)(=O)c2ccc(C)cc2)c(=O)c1C#N [13b, N-(6-Amino-5-(1H-benzo[d]imidazol-2-yl)-3-cyano-4-(methylthio)-2-oxopyridin-1(2H)-yl)-4-methylbenzenesulfonamide] | – | – | – | – | – | 21.0 ± 0.1 mm | 28.9 ± 0.7 mm | – | –
9 | Nc1nc2c(ncn2COCCO)c(=O)[nH]1 [acyclovir, reference compound] | – | – | – | – | – | – | – | – | inhibition at 0.1 µg/mL (Hsp90α; read-out: percentage inhibition of Hsp90α at 0.1 (μg/mL)): 11.2%; inhibition at 10 µg/mL (Hsp90α; read-out: percentage inhibition of Hsp90α at 10 (μg/mL)): 52.3%; inhibition at 100 µg/mL (Hsp90α; read-out: percentage inhibition of Hsp90α at 100 (μg/mL)): 84.1%; CC50 at 72 h [13]: 2.8 µg/mL (≈ 12.4 µM); IC50 ([3]; Human alphaherpesvirus 1, Vero): 0.7 µg/mL (≈ 3.11 µM)
10 | Cc1ccc(S(=O)(=O)Nn2c(N)c(-c3nc4ccccc4s3)c3[nH]nc(N)c3c2=O)cc1 [9b, N-(3,6-Diamino-7-(benzo[d]thiazol-2-yl)-4-oxo-1H-pyrazolo[4,3-c]pyridin-5(4H)-yl)-4-methylbenzenesulfonamide] | – | – | – | – | – | 24.3 ± 0.5 mm | – | – | diameter of the IZ, E. coli (ATCC:3008) (E. coli (ATCC:3008)): 15.0 ± 0.5 mm
11 | CCSc1c(-c2nc3ccccc3s2)c(N)n(NS(=O)(=O)c2ccc(C)cc2)c(=O)c1C#N [8d, N-(6-Amino-5-(benzo[d]thiazol-2-yl)-3-cyano-4-(ethylthio)-2-oxopyridin-1(2H)-yl)-4-methylbenzenesulfonamide] | – | – | – | – | – | – | 29.9 ± 0.6 mm | 12.5 ± 1 mm | –
12 | CCSc1c(-c2nc3ccccc3s2)c(N)n(NS(=O)(=O)c2ccccc2)c(=O)c1C#N [8c, N-(6-Amino-5-(benzo[d]thiazol-2-yl)-3-cyano-4-(ethylthio)-2-oxopyridin-1(2H)-yl)benzenesulfonamide] | 10.0 ± 0.15% | 10.0 ± 0.15% | 10.0 ± 0.15% | 16.7 ± 0.15% | 13.3 ± 0.10% | – | 24.5 ± 0.7 mm | 21.3 ± 1.1 mm | –
13 | CSc1c(-c2nc3ccccc3s2)c(N)n(NS(=O)(=O)c2ccccc2)c(=O)c1C#N [8a, N-(6-Amino-5-(benzo[d]thiazol-2-yl)-3-cyano-4-(methylthio)-2-oxopyridin-1(2H)-yl)benzenesulfonamide] | – | – | 30.0 ± 0.25% | 20.0 ± 0.10% | – | – | 25.8 ± 0.5 mm | 19.8 ± 1 mm | –
